Measured values from ChEMBL document CHEMBL1255487, “Preclinical evaluation of the antifolate QN254, 5-chloro- N'6'-(2,5-dimethoxy-benzyl)-quinazoline-2,4,6-triamine, as an antimalarial drug candidate” (Antimicrob Agents Chemother, 2010).
pKi: −log10 of the molar value.

Experiments:
[1] = Oral bioavailability in CD-1 mouse at 25 mg/kg; format: ADME, organism-based; settings: in vivo
In short: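 Mice dosed with 25 mg/kg p.o. as a 2.5 mg/ml suspension in 0.5% CMC, or with 5 mg/kg i.v. at 1 mg/ml in 10% NMP, 30% PEG 400 and 60% of 10% vitamin E-TPGS. Blood sampled at several time points. Plasma extracted with acidified acetonitrile (8:1) and quantified by LC-MS, LLOQ 12 ng/ml.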

Plasmodium berghei = assay: Antimalarial activity against Plasmodium berghei ANKA infected in NMRI mice (Mus musculus) assessed as survival rate at 30 mg/kg, perorally administered as single dose; format: functional; settings: route oral
In short: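 Infection: 5 female NMRI mice (20–22 g) per group, inoculated intravenously with 0.2 ml of donor blood at 1 × 10^8 parasitized erythrocytes/ml. Oral administration in 0.5% carboxymethyl cellulose. Survival time recorded up to 30 days after infection and averaged per group.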

Dihydrofolate reductase = molecular target: T1, Dihydrofolate reductase (Homo sapiens, UniProt P00374); assay: Binding affinity to human recombinant DHFR expressed in Escherichia coli BL21(DE3) by competitive binding assay
T1 sequence (P00374 whole entry): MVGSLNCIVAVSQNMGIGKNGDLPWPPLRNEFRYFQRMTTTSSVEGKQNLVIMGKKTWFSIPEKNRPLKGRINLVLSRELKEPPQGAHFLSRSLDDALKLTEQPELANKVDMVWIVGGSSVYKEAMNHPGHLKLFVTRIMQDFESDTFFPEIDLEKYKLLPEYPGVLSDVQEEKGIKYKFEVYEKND

Rattus norvegicus = assay: Toxicity in Wistar rat assessed as occurrence of massive bone marrow atrophy at => 50 mg/kg, po after 2 weeks; format: organism-based; set-up: dose 50 mg/kg, route oral; settings: in vivo, 336 h
In short: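 Male Wistar rats, about 10 weeks old (254–292 g), 5 per group, gavaged daily with 50, 150 or 500 mg/kg/day. Vehicle was 10% of 1% aqueous Solutol HS15 plus 90% of 0.5% aqueous methylcellulose; exploratory 2-week design. Clinical observations, body weight, food intake, hematology, clinical chemistry and gross pathology recorded. Histopathology covered gross lesions and selected organs in the control and low-dose groups.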

Compound: COc1ccc(OC)c(CNc2ccc3nc(N)nc(N)c3c2Cl)c1
- bioavailability [1]: 100%
- Survival (Plasmodium berghei): 8.1 days
- pKi (Dihydrofolate reductase): 7.99
- Activity (Rattus norvegicus): Toxic
